According to ChEMBL document CHEMBL4765336, “Discovery of coumarin derivatives as potent and selective cyclin-dependent kinase 9 (CDK9) inhibitors with high antitumour activity” (Eur J Med Chem, 2020):

What was measured:
[1] = molecular target: CDK9/cyclin T1 (Homo sapiens, UniProt P50750); assay: Inhibition of CDK9/Cyclin T1 (unknown origin) preincubated for 20 mins followed by ATP addition and measured after 120 mins in presence of [33P-gamma] ATP by hotspot kinase assay; format: protein-complex assay
[2] = molecular target: CDK2/Cyclin A2 (Homo sapiens) (UniProt P24941+P20248); assay: Inhibition of CDK2/Cyclin A (unknown origin) assessed as enzyme activity at 1 uM preincubated for 20 mins followed by ATP addition and measured after 120 mins in presence of [33P-gamma] ATP by hotspot kinase assay relative to control; format: protein-complex assay; parameters: scale not given: the % may be the effect or the level left; conditions: time 140.0 min
Procedure, shortened: (§1)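 Radiometric filter-binding kinase assay, buffer pH 7.5 with 10 mM MgCl2 and 1% DMSO. Compound tested at a single 1.0 μM, preincubated 20 min at 25 °C. Reaction started with ATP/[γ-33P]ATP at 10 μM final, run 120 min at 25 °C. Remaining % enzyme activity reported, n=2.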

[3] = system: MV4-11; assay: Antiproliferative activity against human MV4-11 cells assessed as inhibition of cell growth incubated for 72 hrs by Celltiter-Glo luminescent assay; format: functional, cell-based; conditions: MV4-11, 72 h
Procedure, shortened: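 Cells seeded in growth medium and held overnight at 37 °C; medium-only wells served as background. DMSO stocks were diluted in medium to 3× final and added; cells incubated 72 h at 37 °C, 5% CO2. Viability read by CellTiter-Glo luminescence after 60 min at room temperature. IC50 from curve fit, mean of duplicate.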

[4] = molecular target: CDK9/cyclin T1 (Homo sapiens) (UniProt O60563+P50750); assay: Inhibition of CDK9/Cyclin T1 (unknown origin) assessed as enzyme activity at 1 uM preincubated for 20 mins followed by ATP addition and measured after 120 mins in presence of [33P-gamma] ATP by hotspot kinase assay relative to control; format: protein-complex assay; parameters: scale not given: the % may be the effect or the level left; conditions: time 140.0 min; procedure, shortened: as §1
[5] = molecular target: CDK2/Cyclin A2 (Homo sapiens, UniProt P24941); assay: Inhibition of CDK2/Cyclin A (unknown origin) preincubated for 20 mins followed by ATP addition and measured after 120 mins in presence of [33P-gamma] ATP by hotspot kinase assay; format: protein-complex assay
Procedure, shortened: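 Radiometric filter-binding assay: kinase and substrate in 20 mM Hepes pH 7.5, 10 mM MgCl2, 1 mM EGTA, 0.02% Brij35, 0.02 mg/mL BSA, 0.1 mM Na3VO4, 2 mM DTT, 1% DMSO. Compound (top 1/10/27 μM, 3-fold serial dilutions) preincubated 20 min at 25 °C. ATP plus [γ-33P]ATP added to 10 μM final, reacted 120 min at 25 °C. IC50 from curve fit, duplicate mean.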

[6] = system: MV4-11; assay: Antitumor activity against human MV4-11 cells xenografted in Balb/c nude mouse assessed as reduction in tumor volume at 40 mg/kg, iv administered once daily for 21 days (reference value: 1.00 g); format: functional; conditions: time 21 day
[7] = Metabolic stability in human liver microsomes assessed as half life at 1 uM incubated up to 60 mins in presence of NADPH by LC-MS/MS analysis; format: ADME, Microsome
Procedure, shortened: (§2)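 Liver microsomes (0.5 mg/mL) incubated at 37 °C with compound at 1.0 μM final, 3 mM MgCl2 and 1 mM NADPH in 100 mM PBS pH 7.4. Samples taken at 0, 5, 15, 30, 60 min; remaining parent measured by LC-MS/MS. k = −slope, T1/2 = 0.693/k, CLint = k/microsomal protein concentration. Midazolam served as control.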

[8] = Metabolic stability in human liver microsomes assessed as intrinsic clearance at 1 uM incubated up to 60 mins in presence of NADPH by LC-MS/MS analysis; format: ADME, Microsome; conditions: read-out: CLH; procedure, shortened: as §2
[9] = Metabolic stability in monkey liver microsomes assessed as half life at 1 uM incubated up to 60 mins in presence of NADPH by LC-MS/MS analysis; format: ADME, Macaca mulatta, Microsome; conditions: rhesus monkey; procedure, shortened: as §2
[10] = Metabolic stability in monkey liver microsomes assessed as intrinsic clearance at 1 uM incubated up to 60 mins in presence of NADPH by LC-MS/MS analysis; format: ADME, Macaca mulatta, Microsome; conditions: rhesus monkey, read-out: CLH; procedure, shortened: as §2
[11] = Metabolic stability in dog liver microsomes assessed as half life at 1 uM incubated up to 60 mins in presence of NADPH by LC-MS/MS analysis; format: ADME, Canis lupus familiaris, Microsome; procedure, shortened: as §2
[12] = Metabolic stability in dog liver microsomes assessed as intrinsic clearance at 1 uM incubated up to 60 mins in presence of NADPH by LC-MS/MS analysis; format: ADME, Canis lupus familiaris, Microsome; conditions: read-out: CLH; procedure, shortened: as §2
[13] = Metabolic stability in rat liver microsomes assessed as half life at 1 uM incubated up to 60 mins in presence of NADPH by LC-MS/MS analysis; format: ADME, Microsome; procedure, shortened: as §2
[14] = Metabolic stability in rat liver microsomes assessed as intrinsic clearance at 1 uM incubated up to 60 mins in presence of NADPH by LC-MS/MS analysis; format: ADME, Microsome; conditions: read-out: CLH; procedure, shortened: as §2

Chain of CDK9/cyclin T1 (O60563 whole entry): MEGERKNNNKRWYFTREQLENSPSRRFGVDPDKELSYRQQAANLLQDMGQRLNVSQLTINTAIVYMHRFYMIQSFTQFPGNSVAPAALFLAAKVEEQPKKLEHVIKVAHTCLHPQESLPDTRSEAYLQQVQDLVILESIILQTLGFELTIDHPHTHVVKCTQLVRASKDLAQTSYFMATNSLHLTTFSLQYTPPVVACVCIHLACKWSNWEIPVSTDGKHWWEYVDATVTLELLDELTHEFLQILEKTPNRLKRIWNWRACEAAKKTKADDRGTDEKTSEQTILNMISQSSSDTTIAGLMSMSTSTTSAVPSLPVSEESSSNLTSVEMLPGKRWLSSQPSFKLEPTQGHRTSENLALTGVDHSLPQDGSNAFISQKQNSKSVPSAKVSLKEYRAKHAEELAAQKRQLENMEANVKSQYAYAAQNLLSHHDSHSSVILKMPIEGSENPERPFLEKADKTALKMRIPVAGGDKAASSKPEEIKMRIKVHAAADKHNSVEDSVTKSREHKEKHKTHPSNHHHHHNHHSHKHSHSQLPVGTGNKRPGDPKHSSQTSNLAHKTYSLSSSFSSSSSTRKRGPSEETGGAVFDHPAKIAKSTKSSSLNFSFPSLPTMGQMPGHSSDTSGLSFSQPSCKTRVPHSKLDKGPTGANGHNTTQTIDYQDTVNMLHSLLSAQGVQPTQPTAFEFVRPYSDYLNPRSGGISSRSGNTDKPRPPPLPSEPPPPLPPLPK
Chain of CDK9/cyclin T1 (P50750 whole entry): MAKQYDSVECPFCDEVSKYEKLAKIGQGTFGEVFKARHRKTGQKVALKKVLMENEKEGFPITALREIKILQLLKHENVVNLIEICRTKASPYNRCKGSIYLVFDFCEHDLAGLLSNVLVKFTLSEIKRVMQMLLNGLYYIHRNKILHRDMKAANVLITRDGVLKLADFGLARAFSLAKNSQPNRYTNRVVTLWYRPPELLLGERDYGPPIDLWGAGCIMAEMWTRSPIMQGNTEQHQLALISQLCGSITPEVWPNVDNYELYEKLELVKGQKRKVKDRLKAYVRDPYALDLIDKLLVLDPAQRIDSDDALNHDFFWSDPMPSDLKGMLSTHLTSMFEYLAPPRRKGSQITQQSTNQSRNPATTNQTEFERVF

| Compound | IC50 [1] [nM] | Activity [2] [%] | IC50 [3] [nM] | IC50 [5] [nM] | other results |
| --- | --- | --- | --- | --- | --- |
| CCc1ccccc1-c1ccnc(Nc2ccc3c(N4CCOCC4)c(C(C)=O)c(=O)oc3c2)n1 | 66.5 | 40.5 | 9840 |  |  |
| COc1cccc(-c2ccnc(Nc3ccc4c(N5CCOCC5)c(C(C)=O)c(=O)oc4c3)n2)c1OC |  |  | 5070 |  | Activity [4]: 51.7% |
| CC(=O)c1c(N2CCOCC2)c2ccc(Nc3cc(-c4ccccc4C)ncn3)cc2oc1=O |  |  |  |  | Activity [4]: 92.2% |
| CCN1CCN(c2c(C(C)=O)c(=O)oc3cc(Nc4nccc(-c5ccc(F)cc5OC)n4)ccc23)CC1 | 10.5 | 61.8 | 740 |  |  |
| COc1cc(F)ccc1-c1nc(Nc2ccc3c(N4CCOCC4)cc(=O)oc3c2)ncc1F | 1.6 | 22 | 3110 |  |  |
| COc1cc(F)ccc1-c1nc(Nc2ccc3c(N4CCOCC4)c(C(C)=O)c(=O)oc3c2)ncc1Cl | 3.6 |  | 1010 | 401 |  |
| COc1cc(F)ccc1-c1nc(Nc2ccc3c(N4CCCNCC4)c(C(C)=O)c(=O)oc3c2)ncc1F | 1.6 |  | 420 | 496 |  |
| CC(=O)c1c(N2CCOCC2)c2ccc(Nc3nccc(-c4ccccc4C)n3)cc2oc1=O | 489 |  |  |  |  |
| CCC(=O)c1c(N2CCOCC2)c2ccc(Nc3nccc(-c4ccc(F)cc4OC)n3)cc2oc1=O | 3.6 |  | 430 | 1090 |  |
| CC(=O)c1c(N2CCOCC2)c2ccc(Nc3nccc(-c4ccccc4[N+](=O)[O-])n3)cc2oc1=O | 2340 |  | > 10000 |  |  |
| CC(=O)c1c(N2CCOCC2)c2ccc(Nc3cc(-c4ccccc4C(F)(F)F)ncn3)cc2oc1=O |  |  |  |  | Activity [4]: 106% |
| COc1ccccc1-c1ccnc(Nc2ccc3c(N4CCCNCC4)cc(=O)oc3c2)n1 | 11.7 |  | 1680 | 2060 |  |
| COc1ccccc1-c1ccnc(Nc2ccc3c(C)c(C(C)=O)c(=O)oc3c2)n1 | 6.5 |  | 10200 | 451 |  |
| COc1ccc(-c2ccnc(Nc3ccc4c(N5CCOCC5)c(C(C)=O)c(=O)oc4c3)n2)cc1 | 81.7 | 21.6 | 6490 |  |  |
| COc1ccccc1-c1cc(Nc2ccc3c(N4CCOCC4)c(C(C)=O)c(=O)oc3c2)ncn1 | 210 |  | > 10000 | 3420 |  |
| CCc1ccccc1-c1cc(Nc2ccc3c(N4CCOCC4)c(C(C)=O)c(=O)oc3c2)ncn1 |  |  |  |  | Activity [4]: 90% |
| CC(=O)c1c(N2CCOCC2)c2ccc(Nc3nccc(-c4ccccc4C(F)(F)F)n3)cc2oc1=O | 2490 |  |  |  |  |
| CC(=O)c1c(N2CCOCC2)c2ccc(Nc3nccc(-c4c(F)cccc4F)n3)cc2oc1=O | 267 |  | > 10000 |  |  |
| COc1cc(F)ccc1-c1ccnc(Nc2ccc3c(N4CCCCC4)c(C(C)=O)c(=O)oc3c2)n1 | 6.5 | 73.1 | 730 |  |  |

| Compound | IC50 [1] [nM] | Activity [2] [%] | IC50 [3] [nM] | IC50 [5] [nM] | other results |
| --- | --- | --- | --- | --- | --- |
| COc1ccc(-c2ccnc(Nc3ccc4c(N5CCOCC5)c(C(C)=O)c(=O)oc4c3)n2)c(OC)c1 | 54.2 | 46.3 | 820 |  |  |
| CC(=O)c1c(N2CCOCC2)c2ccc(Nc3nccc(-c4ccccc4)n3)cc2oc1=O | 228 |  |  |  |  |
| COc1cccc(-c2ccnc(Nc3ccc4c(N5CCOCC5)c(C(C)=O)c(=O)oc4c3)n2)c1 | 18.4 | 54.1 | 1490 |  |  |
| Nc1ccn([C@@H]2O[C@H](CO)[C@@H](O)[C@@H]2O)c(=O)n1 [CYTARABINE] |  |  |  |  | Activity [6]: 0.26 g |
| CC(=O)c1c(N2CCOCC2)c2ccc(Nc3cc(-c4ccccc4)ncn3)cc2oc1=O |  |  |  |  | Activity [4]: 104% |
| COc1cccc(F)c1-c1ccnc(Nc2ccc3c(N4CCOCC4)c(C(C)=O)c(=O)oc3c2)n1 | 13.7 | 58.7 | 520 |  |  |
| COc1ccccc1-c1ccnc(Nc2ccc3c(N4CCOCC4)c(C(C)=O)c(=O)oc3c2)n1 | 3.1 |  | 1010 | 1280 |  |
| COc1cc(F)ccc1-c1ccnc(Nc2ccc3c(N4CCN(C)CC4)c(C(C)=O)c(=O)oc3c2)n1 | 16.4 | 74.8 | 520 |  |  |
| COc1cc(F)ccc1-c1ccnc(Nc2ccc3c(N4CCOCC4)cc(=O)oc3c2)n1 | 18.2 |  | 2280 | 1330 |  |
| Cc1ncc2n1-c1ccc(Cl)cc1C(c1ccccc1F)=NC2 [MIDAZOLAM] |  |  |  |  | half-life at 1 µM [7]: 12.1 min; microsomal CLint at 1 µM [8]: 287 µL/min/mg; half-life at 1 µM [9]: 6.29 min; microsomal CLint at 1 µM [10]: 551 µL/min/mg; half-life at 1 µM [11]: 2.31 min; microsomal CLint at 1 µM [12]: 1500 µL/min/mg; half-life at 1 µM [13]: 3.82 min; microsomal CLint at 1 µM [14]: 908 µL/min/mg |
| COc1ccccc1-c1ccnc(Nc2ccc3c(N4CCNCC4)cc(=O)oc3c2)n1 | 25.3 |  | 1340 | 3660 |  |
| CCC(=O)c1c(N2CCOCC2)c2ccc(Nc3ncc(F)c(-c4ccc(F)cc4OC)n3)cc2oc1=O | 0.7 |  | 420 | 338 |  |
| COc1ccccc1-c1cc(Nc2ccc3c(C)c(C(C)=O)c(=O)oc3c2)ncn1 | 37.6 | 64.5 | > 10000 |  |  |
| CCc1c(N2CCOCC2)c2ccc(Nc3nccc(-c4ccccc4OC)n3)cc2oc1=O | 67.3 |  | 4720 | 10900 |  |
| COc1ccc(F)cc1-c1ccnc(Nc2ccc3c(N4CCOCC4)c(C(C)=O)c(=O)oc3c2)n1 | 21.8 | 49.6 | 1740 |  |  |
| COc1ccccc1-c1ccnc(Nc2ccc3c(N4CCOCC4)cc(=O)oc3c2)n1 | 47.2 | 57.9 | 4570 |  |  |
| COc1cc(F)ccc1-c1nc(Nc2ccc3c(N4CCN(C)CC4)c(C(C)=O)c(=O)oc3c2)ncc1Cl | 1.7 |  | 1390 | 642 |  |
| CCN1CCN(c2c(C(C)=O)c(=O)oc3cc(Nc4ncc(F)c(-c5ccc(F)cc5OC)n4)ccc23)CC1 | 1.2 |  | 550 | 305 |  |
| COc1cc(F)ccc1-c1nc(Nc2ccc3c(N4CCN(C)CC4)c(C(C)=O)c(=O)oc3c2)ncc1F | 1.5 |  | 400 | 336 |  |
